According to article PMC5574666 (International Journal of Nanomedicine, 2017):
“And” between values parts separate entries of the source, which are not always exact repeats. Equal entries are not always repeated.

How the values were obtained:
MCF-7 cells [1] = assay: Cellular uptake; format: cell-based, Human; conditions: 6 and 24 h
MCF-7/ADR cells = assay: Cellular uptake; format: cell-based, Human; conditions: MCF-7/ADR cells compared with MCF-7 cells
Summary of the method: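 MCF-7 and MCF-7/ADR cells were grown in DMEM with 10% FBS and 1% penicillin-streptomycin at 37°C and 5% CO2. They were seeded at 5×10^4 per well in 24-well plates and grown 24 h.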

MCF-7 cells [2] = assay: Cytotoxicity MTT assay; format: cell-based, Human; conditions: 0.1-10 μg·mL^−1, 48 hours
[3] = In vivo pharmacokinetic study; conditions: male Sprague-Dawley rats, 5 mg·kg^−1 DOX i.v., n=6
[4] = Biodistribution of DOX in tumor-bearing mice; format: in vivo; conditions: BALB/c nude mice bearing MCF-7/ADR tumors, 5 mg·kg^−1 DOX i.v., 1, 6, 12, 24 hours
Maximum tolerated dose = format: in vivo; conditions: BALB/c mice; for Animal death: 2 weeks
Summary of the method: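 Female BALB/c mice were randomized into three formulation groups. […] Body weight and survival were monitored daily for 2 weeks. MTD was taken as the highest dose causing neither death from systemic toxicity nor >15% body weight loss over the study.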

In vivo toxicity study = assay: In vivo toxicity study; set-up: species or system BALB/c nude mice
Summary of the method: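 Male BALB/c nude mice bearing MCF-7/ADR xenografts were randomized into five groups when tumors reached ~100 mm3. Groups received i.v. saline, carrier or test formulations. Body weight was tracked during the efficacy study. At its end, heart, liver, spleen, lung and kidney were excised, stained with H&E and examined microscopically at 200×.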

With `COc1cccc2c1C(=O)c1c(O)c3c(c(O)c1C2=O)C[C@@](O)(C(=O)CO)C[C@@H]3O[C@H]1C[C@H](N)[C@H](O)[C@H](C)O1` [DOX, doxorubicin] the internalization into cells (MCF-7 cells [1]) was “internalized into MCF-7 cells in a time-dependent manner”, the internalization into cells (MCF-7/ADR cells) was “substantially reduced” and the cell viability (MCF-7 cells [2]) was “effectively reduced the viability of MCF-7 cells in a dose-dependent manner”. For the same compound, the “AUC0–∞” value [3] was 36.318 ± 6.517 µg/mL/h, the CL [3] was 2.37 ± 0.467 mL/min/kg and the Cmax [3] was 10275 ± 1219 ng/mL. For the same compound, the “MRT0–∞” value [3] was 3.429 ± 0.658 h, the Vd [3] was 0.300 ± 0.073 L/kg and the “DOX content in tumor” value [4] was “negligible after 6 hours”. The Weight loss (Maximum tolerated dose; single i.v. dose 5 mg/kg DOX) was 2.0%, the Animal death (Maximum tolerated dose; single i.v. dose 5 mg/kg DOX) was 0/3 and the Weight loss (Maximum tolerated dose; single i.v. dose 10 mg/kg DOX) was 7.4%. The Animal death (Maximum tolerated dose; single i.v. dose 10 mg/kg DOX) was 0/3, the Animal death (Maximum tolerated dose; single i.v. dose 15 mg/kg DOX, 15 mg/kg) was 2 out of 3 and 2/3 and the bodyweight reduction (In vivo toxicity study; BALB/c nude mice bearing MCF-7/ADR tumors, 5 mg DOX/kg) was 30%. The “H&E histology of main organs (heart, liver, spleen, lung, kidney)” value (In vivo toxicity study; end of the antitumor inhibition test) was “caused cardiotoxicity”.
